# Most compounds without a hit are left out; they make up all but 3.7% or so of the library.
# Arbovirus inh = antivirals against arbovirus infection. inhibition, % at 10 µM. arbovirus infection cell-based antiviral screen. AID 1251. 200,000 compounds, 0.37% hits; in the data active = inhibition above about 30%
# Cl transport mod = KCC2 (human) Cl- transport modulation | AID 1456 | Q9H2X9 | B-score of Tl+ flux slope (higher = more flux/activation; lower = inhibition) at 10 µM | KCC2 cells, thallium flux FluoZin-2 fluorescence | 190,000 compounds, 2.2% hits;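 active = thallium flux slope and its plate-corrected score both differing from the plate sample mean at a set confidence after two filtering rounds, in either direction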;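 note: slope of fluorescence scaled to starting intensity during 10 to 20 s after thallium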
# ROMK mod = modulators of human ROMK potassium channel; P48048; Tet-inducible ROMK, thallium flux fluorescence; actives lie on both sides; B-score at 10 µM; 130,000 compounds, 2% hits; AID 1918;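 active = signal ratio slope over the read window, or its plate-corrected B-score, at least 3 SD from the plate mean, either direction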;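 note: B-score of the F/F0 ratio slope over 7 to 12 s after thallium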
# Calpain2 inh = blocks pig calpain II enzyme activity | purified calpain II, fluorogenic peptide substrate, 30 min | inhibition, % at 16 µM | 220,000 compounds, 0.37% hits | AID 1236;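 active = inhibition above about 50%, limit read from the data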
# PKD1 kinase inh = inhibitors of human PKD1 kinase; 200,000 compounds, 0.056% hits; Q15139; inhibition, % (no concentration beside the values); AID 797; PKD1 kinase fluorescence polarization assay; in the data active = inhibition above about 50%
# Mdm2 ligase inh = inhibitors of human Mdm2 E3 ubiquitin ligase; cell-based MDM2 ubiquitination luciferase reporter, 2 h; 0 = plate control, 100 = twice control, blank-subtracted; signal enhancement, % at 5 µM; 210,000 compounds, 0.11% hits; AID 1230;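 active = signal enhancement of 30% or more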;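 note: luminescence tracks abundance of the self-degrading MDM2-luciferase fusion protein; higher signal means inhibition of MDM2 E3 ligase activity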
# Target sequence (Q00987 whole entry, looked up, the tested form may be a part): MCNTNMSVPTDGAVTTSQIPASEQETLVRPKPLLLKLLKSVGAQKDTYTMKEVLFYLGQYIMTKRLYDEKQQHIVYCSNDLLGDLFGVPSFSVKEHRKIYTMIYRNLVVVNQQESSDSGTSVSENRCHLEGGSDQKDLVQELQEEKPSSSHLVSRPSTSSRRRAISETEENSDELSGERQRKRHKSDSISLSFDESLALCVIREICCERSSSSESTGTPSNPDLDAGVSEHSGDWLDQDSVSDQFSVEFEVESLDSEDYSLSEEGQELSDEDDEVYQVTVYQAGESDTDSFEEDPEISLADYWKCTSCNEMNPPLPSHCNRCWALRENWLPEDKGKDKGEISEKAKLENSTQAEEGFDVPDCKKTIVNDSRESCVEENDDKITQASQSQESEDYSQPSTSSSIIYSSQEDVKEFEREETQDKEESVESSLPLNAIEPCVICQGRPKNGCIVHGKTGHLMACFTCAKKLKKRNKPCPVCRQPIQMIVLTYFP
#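 Buffer or medium: Cells held in DMEM | Assay system: Stable mammalian line carrying autodegrading MDM2–luciferase fusion reporter | Quantity: 2000 cells/well | Times: 4 h settle plus 2 h compound, 37 °C | Doses: One concentration, 5 µM, with 0.2% DMSO | Technique: Luminescence with SteadyLite reagent, 15 min at room temperature | Benchmarks: Plate controls and plate blanks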
# KCC2 sec1 = KCC2 (human) modulation, secondary assay. shares compounds with Cl transport mod. normalised thallium flux (F/F0 slope) at 10 µM. 3,700 compounds, 15% hits. HEK293-KCC2, thallium flux, FluoZin2 fluorescence; stronger effect = higher value;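 active = thallium flux slope above the same plate's solvent-only control mean plus 3 SD; inconclusive = the two replicate wells disagree; inactive = no significant difference from solvent-only control wells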
# KCC2 bumet counter = thallium flux persisting under bumetanide in KCC2 cells, counter-screen secondary assay; shares compounds with Cl transport mod; HEK293-KCC2 + bumetanide/ouabain, thallium flux FluoZin2; stronger effect = higher value; normalized thallium flux at 10 µM; 3,700 compounds, 49% hits;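 active = thallium entry rate above the same plate's blocked-transporter control wells by more than 3 SD; inconclusive = the two repeat wells disagree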;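 note: raw slope of fluorescence over initial fluorescence between 10 and 20 s after thallium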
# KCC2 sec2 = KCC2 (human) modulation, second secondary assay; HEK293-KCC2, thallium flux FluoZin2 fluorescence; actives lie on both sides; F/F0 rise rate, 10–20 s post-thallium; 3,700 compounds, 23% hits; normalized thallium flux at 10 µM; shares compounds with Cl transport mod;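 active = thallium flux slope more than 3 SD above or below the plate's solvent-only control mean, mostly below; inconclusive = the two repeat wells disagreed; inactive = no significant shift from solvent-only controls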
# HEK293 Tl flux = counter-screen for KCC2 modulators: effect in parental HEK293 cells; shares compounds with Cl transport mod; thallium flux FluoZin2, ouabain; baseline-ratio fluorescence slope, 10–20 s after thallium; thallium flux rate (normalised fluorescence) at 10 µM; 3,700 compounds, 46% hits; AID 1716;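 active = thallium flux rate significantly above the same plate's solvent-only control wells, beyond their mean plus 3 SD; inconclusive = the two replicate wells gave conflicting results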
# KCC2 ouabain = modulates human KCC2 on retest with ouabain | HEK293-KCC2, thallium flux FluoZin2 fluorescence; bidirectional: low = inhibitor, high = activator | 3,700 compounds, 48% hits | raw Tl+ flux slope (below DMSO = inhibition, above = activation) at 10 µM | shares compounds with Cl transport mod;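 active = thallium flux slope beyond 3 SD from same-plate DMSO control mean in most replicates, usually higher, sometimes lower; inconclusive = repeat tests gave conflicting results; inactive = no significant difference from controls in most replicates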;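 note: slope of initial-normalized fluorescence between seconds 10 and 20 after thallium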
# HEK293 Tl flux2 = counter-screen for KCC2 modulators: effect in parental HEK293 cells | 3,700 compounds, 33% hits | AID 1718 | thallium flux FluoZin-2 fluorescence slope | thallium flux slope at 10 µM | shares compounds with Cl transport mod;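 active = thallium flux slope above the same plate's solvent-control mean plus 3 SD in both duplicate wells; inconclusive = duplicate wells that disagreed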;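 note: run without ouabain in cells lacking the KCC2 cotransporter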
# Numbers stand for hits; . = inactive; ? = inconclusive; / = no result given.
SMILES,Arbovirus inh,Cl transport mod,ROMK mod,Calpain2 inh,PKD1 kinase inh,Mdm2 ligase inh,KCC2 sec1,KCC2 bumet counter,KCC2 sec2,HEK293 Tl flux,KCC2 ouabain,HEK293 Tl flux2
CCC(Sc1ccc2nnc(CCNS(=O)(=O)c3ccc(OC)cc3)n2n1)C(=O)OC (stereo unspecified),.,.,.,.,.,.,/,/,/,/,/,/
O=C(NN=C1CCCCCCC1)c1ccc2ccccc2n1,.,22.5,.,.,.,.,.,0.0381,?,0.0265,0.035,0.0207
Cn1c(=S)[nH]c2c(c1=O)C(C)(C)Cc1ccccc1-2,.,83,.,.,.,.,0.066,0.12,0.084,0.096,0.094,0.091
COc1ccc(N(C(=O)Cn2nnc(-c3ccc(Cl)cc3)n2)C(C(=O)NCC2CCCO2)c2ccc(C)cc2)cc1 (stereo unspecified),.,/,/,.,.,.,/,/,/,/,/,/
CC(=O)c1ccc(Nc2cc(C)nc3ccccc23)cc1,.,.,.,.,.,.,/,/,/,/,/,/
COc1cccc(NC(=O)COC(=O)c2nc3nccc(C)n3n2)c1,.,-5.45,/,.,.,.,.,.,.,?,.,.
O=C(Nc1cccc(C(F)(F)F)c1)Oc1ccc(Cl)c2cccnc12,/,14.5,/,.,/,.,.,0.0215,.,0.0142,0.0212,0.0159
CSc1ccccc1NC(=O)c1cnc2scc(C)n2c1=O,.,-3.9,/,.,.,.,.,.,0.027,0.0062,?,.
COC(C[C@@H]1O[C@@H]1[C@H](O)[C@H](C)OCc1ccccc1)OC,/,/,/,.,/,.,.,.,.,.,.,.
Cc1ccc(Nc2nc(=O)c3cccnc3s2)c(Br)c1,/,29,/,.,/,.,.,0.038,?,0.02,0.038,0.021
Oc1ccccc1C(Nc1nccs1)c1ccc2cccnc2c1O (stereo unspecified),/,5,/,.,/,.,.,0.015,.,0.0086,?,.
O=C(NCc1cccs1)c1ccc(CS(=O)(=O)c2ccc(Cl)cc2)o1,.,/,.,.,.,.,/,/,/,/,/,/
CN1CCN(c2ccc(C(=O)NC3CCCCC3)cc2[N+](=O)[O-])CC1,.,.,/,.,.,.,/,/,/,/,/,/
CCOc1ncccc1C(=O)NCc1ccccc1Cl,.,.,.,.,.,.,/,/,/,/,/,/
C=C(C)CNC(=S)N=Nc1c(O)[nH]c2ccc([N+](=O)[O-])cc12,.,13.8,.,.,.,.,.,0.0209,.,0.0243,0.0272,0.0135
Cc1ccc(-n2nnc(-c3cnc4ccccc4c3)n2)cc1,.,.,/,.,.,/,/,/,/,/,/,/
COC(=O)c1cccc(C23CC4(C2)[C@H](CN(Cc2cccnc2)[C@@H]4c2ccccc2)C3c2ccc(C(F)(F)F)cc2)c1 (stereo partly specified),/,-3.2,/,.,/,.,?,0.0085,.,.,.,.
S=c1nc2ccccc2c2nc(-c3ccccc3)[nH]n12,.,32,/,.,.,.,0.03,0.046,.,0.013,0.041,0.017
COC(=O)N/N=C(\C)c1cccc(C(F)(F)F)c1,.,/,.,.,.,.,/,/,/,/,/,/
COc1cc(NC(=S)NC(=O)c2cccs2)ccc1NC(=O)C(C)C,.,5.1,.,.,.,.,.,0.024,.,0.01,?,0.011
O=C(NNC(=S)Nc1ccc(Cl)cc1)c1ccccc1OC(F)F,.,5.25,.,.,.,.,.,0.0226,.,0.0201,0.0288,0.013
CC1CCCN(C(=O)CSc2nnc(-c3c[nH]c4ccccc34)o2)C1 (stereo unspecified),.,-3.8,.,.,.,.,.,.,?,.,?,.
CCCN1Cc2cccc(C(=O)Nc3ccc(C)cc3)c2C1=O,.,/,.,.,.,.,.,.,.,.,.,.
Cn1cnc2cc(OC(=O)c3ccccc3)ccc21,.,/,.,.,.,.,.,.,.,.,.,?
CN(C)C(=S)Nc1nc2ccccc2s1,.,69,.,.,.,.,0.017,0.089,.,0.032,0.059,0.017
SMILES,Arbovirus inh,Cl transport mod,ROMK mod,Calpain2 inh,PKD1 kinase inh,Mdm2 ligase inh,KCC2 sec1,KCC2 bumet counter,KCC2 sec2,HEK293 Tl flux,KCC2 ouabain,HEK293 Tl flux2
COc1cc(C(=O)Nc2ccc3c(c2)C(=O)c2ccccc2C3=O)cc(OC)c1OC,.,.,/,.,.,.,/,/,/,/,/,/
COc1ccccc1NC(=O)c1ccc(CSc2ncccn2)cc1,.,.,.,.,.,.,/,/,/,/,/,/
CC(C)(C)c1ccc(C(=O)/C=C2\NC(=O)CS2)cc1,.,31,.,.,.,.,.,0.049,0.05,0.035,0.043,0.037
COCc1[nH]nc2c1C(c1ccsc1)C(C#N)=C(N)O2 (stereo unspecified),.,.,.,.,.,.,/,/,/,/,/,/
S=c1[nH]nc(-c2ccco2)n1C1CCCCC1,.,.,.,.,.,.,/,/,/,/,/,/
Cc1nn(Cc2c(F)c(F)c(F)c(F)c2F)c(C)c1NC(=O)c1ccc(COc2ccccc2Cl)o1,.,-6.43,/,.,.,.,.,.,.,.,0.0154,.
COCCNc1oc(-c2ccccc2Cl)nc1C#N,.,-3.8,/,.,.,.,.,.,.,.,.,.
Cc1ccc(-n2c(C)cc(-c3csc(N)n3)c2C)cc1,.,-3.19,/,.,.,.,.,.,.,?,.,.
O=C(NCCc1ccccc1)/C(=N\O)c1ccccc1,.,/,.,.,.,.,.,.,?,.,.,.
CC/C(O)=C1\C(=O)CCCC1=NCc1nc2ccccc2[nH]1,.,.,/,.,.,.,/,/,/,/,/,/
CCN(CC)S(=O)(=O)c1cccc(C(=O)N/N=C/c2ccc([N+](=O)[O-])o2)c1,.,.,.,.,.,.,/,/,/,/,/,/
C/C(=C\c1ccccc1)C(=O)NCCc1ccccc1,.,.,.,.,.,.,/,/,/,/,/,/
Cc1[nH]c(=S)c(C#N)c2c1CCCC2,.,3.77,.,.,.,.,.,0.00863,.,0.0112,.,.
Cc1ccc(C(=O)CCC2CCCCC2=O)cc1 (stereo unspecified),.,/,.,.,.,.,.,0.0119,.,.,?,.
Cc1c(-c2cc(C(=O)O)on2)cnn1C,.,.,.,.,.,.,/,/,/,/,/,/
Cc1c(C(=O)N2CCN(c3ccccc3)CC2)sc2ncnc(N3CCN(c4ccccc4)CC3)c12,/,.,.,/,.,/,/,/,/,/,/,/
Nc1nc(COc2ccc(F)cc2)nc(N2CCCCC2)n1,.,.,.,.,.,.,/,/,/,/,/,/
